From PubChem
In the library only some 1.9% were active in any assay of this set; here they are far more common.
Hck-Nef inh: blocks Nef-activated human Hck kinase. Recombinant Hck-YEEI plus Nef, Z-Lyte FRET kinase assay. AID 463187. inhibition, % at 20 µM. hit rate 0.68% among 220,000. P08631;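 active means Hck-Nef kinase inhibition above about 50%, limit read from the data; inactive means inhibition below that limit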;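 further: 0% = DMSO with Hck plus Nef and 100% = Hck alone without Nef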
Runt-SMMHC FRET: inhibitors of human RUNX1 Runt domain binding to CBFb-SMMHC. AID 1434. hit rate 0.74% among 220,000. inhibition, % at 20 µM. Q01196+Q13951. Cerulean-Runt/Venus-CBFb-SMMHC FRET ratio 530/480, 1 h;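 active means mean inhibition across duplicate retests at 20 µM reaching about 50%, limit read from the data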;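 further: 0% = DMSO wells and 100% = wells with excess untagged CBFb-SMMHC; inhibitors lower the FRET ratio by blocking Runt binding to CBFb-SMMHC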
Target sequence (Q01196 whole entry, looked up, the tested form may be a part): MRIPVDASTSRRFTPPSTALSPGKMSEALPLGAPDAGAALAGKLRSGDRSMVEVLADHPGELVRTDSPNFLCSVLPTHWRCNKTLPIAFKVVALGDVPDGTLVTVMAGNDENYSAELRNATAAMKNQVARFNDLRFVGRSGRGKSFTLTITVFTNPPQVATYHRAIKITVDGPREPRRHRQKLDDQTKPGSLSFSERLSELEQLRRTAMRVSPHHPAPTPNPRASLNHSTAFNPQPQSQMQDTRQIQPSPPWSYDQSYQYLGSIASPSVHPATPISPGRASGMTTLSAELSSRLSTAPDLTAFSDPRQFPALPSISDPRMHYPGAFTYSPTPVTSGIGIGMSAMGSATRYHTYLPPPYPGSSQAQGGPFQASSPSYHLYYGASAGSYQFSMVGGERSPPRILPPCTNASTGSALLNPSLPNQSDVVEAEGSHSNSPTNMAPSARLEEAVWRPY
Target sequence (Q13951 whole entry, looked up, the tested form may be a part): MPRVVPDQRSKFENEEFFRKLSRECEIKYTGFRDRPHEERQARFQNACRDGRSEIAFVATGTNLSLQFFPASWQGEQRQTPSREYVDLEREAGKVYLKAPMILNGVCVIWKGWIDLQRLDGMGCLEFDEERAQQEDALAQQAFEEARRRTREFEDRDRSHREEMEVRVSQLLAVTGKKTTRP
RanGTP-Imp inh: inhibitors of RanGTP-importin-beta interaction, primary screen, biochemical, FRET, CFP-Ran, YFP-importin-beta, homogeneous | cell-free CFP-Ran/YFP-importin-beta FRET ratio | inhibition, % (test concentration not listed) | hit rate 1.1% among 300,000 | AID 2216;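 active means more than half of the replicate wells show a fall in the fluorescence ratio signal beyond about 16%, limit read from the data, passing the limit was not always enough; inconclusive means exactly half of the replicate wells pass the set limit; inactive means fewer than half of replicates pass the limit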;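 further: 0% = DMSO wells and 100% = Ran loaded with GDP instead of GTP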
Runt-CBFb FRET: inhibitors of human RUNX1 Runt domain binding to CBFb; Q01196+Q13951; Cerulean-Runt/Venus-CBFb FRET ratio 530/480, 1 h; inhibition, % at 20 µM; hit rate 0.46% among 220,000; AID 1496;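 active means inhibition over about 50% at 20 µM in the single-dose screen, limit read from the data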;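 further: 0% = DMSO wells and 100% = excess unlabeled CBFb competitor control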
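Assay system: Cerulean-Runt domain / Medium: Tris 50 mM pH 7.5, KCl, K2SO4, 0.01% BSA / Timing: protein complex preformed 1 h, compound exposure 1 h, room temperature, dark / Measured by: FRET, excitation 422 nm, emission at 530 and 480 nm / Evaluation: loss of energy transfer signal / Control set: 5 µM unlabeled CBFb as full-inhibition high control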
The depositor's hits bear a star.

How did CC(C)OCCCNC(=O)c1c(N)n(Cc2cccs2)c2nc3ccccc3nc12 do in these assays?
Hck-Nef inh: 44; Runt-SMMHC FRET: 81*; RanGTP-Imp inh: 80*; Runt-CBFb FRET: 16

What do the screens show for `CCCNC(=O)c1c(N)n(Cc2ccc3c(c2)OCO3)c2nc3ccccc3nc12`?
Hck-Nef inh: 3; Runt-SMMHC FRET: 20; Runt-CBFb FRET: 5

What do the screens show for `COC(=O)C1=C(c2cc3ccccc3s2)C[C@@H]2CC[C@H]1N2C(=O)NCCCOC(C)C`?
RanGTP-Imp inh: 0

What do the screens show for `CCCCn1c(=O)c(C(=O)NCc2ccco2)c(O)c2ccccc21`?
Hck-Nef inh: 27; Runt-SMMHC FRET: 3; RanGTP-Imp inh: -3; Runt-CBFb FRET: -4

How did CCOC(=O)c1c(NS(=O)(=O)c2ccccc2)n(CCCOC)c2nc3ccccc3nc12 do in these assays?
Hck-Nef inh: 28; Runt-SMMHC FRET: 10; RanGTP-Imp inh: 106*; Runt-CBFb FRET: 0

How did O=C(N/N=C/c1c(O)n(-c2ccccc2)c(=O)[nH]c1=O)c1ccncc1 do in these assays?
Hck-Nef inh: 2; Runt-SMMHC FRET: 10; RanGTP-Imp inh: 9; Runt-CBFb FRET: 3

What do the screens show for `CC(C)CCNC(=O)c1c(N)n(Cc2ccc3c(c2)OCO3)c2nc3ccccc3nc12`?
Hck-Nef inh: -1; Runt-SMMHC FRET: 34; RanGTP-Imp inh: 77*; Runt-CBFb FRET: 6

Results for Cc1nn(Cc2ccccc2)c(Cl)c1C(=O)NC1CCCc2ccccc21 (stereo not given) ?
Hck-Nef inh: 0; Runt-SMMHC FRET: -1; RanGTP-Imp inh: inconclusive; Runt-CBFb FRET: -1

Results for Cc1ccccc1-n1c(O)c(/C=N/NC(=O)c2ccccc2O)c(=O)[nH]c1=S ?
Hck-Nef inh: 6; Runt-SMMHC FRET: 59*; RanGTP-Imp inh: 5; Runt-CBFb FRET: 29

Results for C=CCN1C(=O)/C(=C/c2ccc(Br)s2)C(=O)NC1=S ?
RanGTP-Imp inh: 2

Results for O=C(/C=C/c1c[nH]c2ccccc12)c1c(O)n(CCc2ccccc2)c(=O)[nH]c1=O ?
Hck-Nef inh: -17; Runt-SMMHC FRET: -90; RanGTP-Imp inh: 31*; Runt-CBFb FRET: -56

Results for CN1CC=C2C(C#N)=C(N)C(C#N)(C#N)C(c3ccncc3)C2C1 (stereo not given) ?
Hck-Nef inh: 26; Runt-SMMHC FRET: 62; RanGTP-Imp inh: 45*; Runt-CBFb FRET: 23

What do the screens show for `CCN1C(=O)/C(=C\c2ccc([N+](=O)[O-])s2)C(=O)NC1=S`?
Hck-Nef inh: 89*; Runt-SMMHC FRET: 24

What do the screens show for `Nc1c(C(=O)NCc2ccco2)c2nc3ccccc3nc2n1CCN1CCCCC1`?
Hck-Nef inh: 46; Runt-SMMHC FRET: 63; RanGTP-Imp inh: 71*; Runt-CBFb FRET: 8

How did CCC(=NCc1ccco1)c1c(O)n(C2CCCCC2)c(=O)[nH]c1=O do in these assays?
Hck-Nef inh: 1; Runt-SMMHC FRET: 102*; RanGTP-Imp inh: 1; Runt-CBFb FRET: 38

Results for CC1CCN(CCc2nc3ccccc3[nH]2)CC1 ?
RanGTP-Imp inh: -1

What do the screens show for `C[C@H]1CC[C@@H]2[C@@H](C)[C@H]3[C@H](C[C@H]4[C@@H]5CC=C6C[C@@H](O[C@@H]7O[C@H](CO)[C@H](O)[C@H](O[C@@H]8O[C@H](CO)[C@@H](O)[C@H](O)[C@H]8O)[C@H]7O[C@@H]7O[C@@H](C)[C@H](O)[C@@H](O)[C@H]7O)CC[C@]6(C)[C@H]5CC[C@]34C)N2C1`?
Hck-Nef inh: -3; Runt-SMMHC FRET: 24; RanGTP-Imp inh: 17*; Runt-CBFb FRET: 8

Results for COC(=O)c1c(N)n(Cc2ccc(OC)cc2)c2nc3ccccc3nc12 ?
Hck-Nef inh: 11; Runt-SMMHC FRET: 118*; Runt-CBFb FRET: 47

How did CCOC(=O)c1c(N)n(Cc2ccc(OC)cc2)c2nc3ccccc3nc12 do in these assays?
Hck-Nef inh: 25; Runt-SMMHC FRET: 110*; RanGTP-Imp inh: 12; Runt-CBFb FRET: 47

How did COCCCNC(=O)c1c(NC(=O)c2ccco2)n(Cc2ccccc2)c2nc3ccccc3nc12 do in these assays?
Hck-Nef inh: 12; RanGTP-Imp inh: 44*; Runt-CBFb FRET: 42

How did CCN(CC)c1ccc(CNCCc2ccccc2F)cc1 do in these assays?
Hck-Nef inh: 17; Runt-SMMHC FRET: 0; RanGTP-Imp inh: 4; Runt-CBFb FRET: 3

How did N#CC12CNCC1CN=N2 (stereo not given) do in these assays?
Hck-Nef inh: 2; Runt-SMMHC FRET: 1; RanGTP-Imp inh: -3; Runt-CBFb FRET: -1

Results for Cc1cc([N+](=O)[O-])c2ccccc2[n+]1[O-] ?
Hck-Nef inh: -1; Runt-SMMHC FRET: 4; RanGTP-Imp inh: 3; Runt-CBFb FRET: 15

What do the screens show for `CCC(C(=O)N1CCC2(CC1)OCCO2)n1c2ccccc2c2nc(=O)cc(C)n21` (stereo not given)?
RanGTP-Imp inh: -1

Results for CC1(C)CSC(=NCc2ccccc2)N1 ?
Hck-Nef inh: -14; Runt-SMMHC FRET: 1; RanGTP-Imp inh: 0; Runt-CBFb FRET: 2

Results for CC(C)c1oc(=O)cc2c1[C@@H](O)[C@H]1OC(=O)[C@@]3(C)C[C@@H](O)[C@@H](O)[C@@]2(C)C13 (stereo not given in full) ?
Hck-Nef inh: -6; Runt-SMMHC FRET: -1; RanGTP-Imp inh: 2; Runt-CBFb FRET: 0

How did O=C1NC(=O)N(Cc2ccccc2)C(=O)/C1=C/N1CCCc2ccccc21 do in these assays?
Hck-Nef inh: 2; Runt-SMMHC FRET: 18; RanGTP-Imp inh: 30*; Runt-CBFb FRET: 17

Results for NC(=O)c1cn(C2OC(CO)C(O)C2O)c2ncnc(N)c12 (stereo not given) ?
Hck-Nef inh: 54*; Runt-SMMHC FRET: 1; RanGTP-Imp inh: 2; Runt-CBFb FRET: -2

Results for CCCCC(=O)N/N=C/c1c(O)n(CCc2ccccc2)c(=O)[nH]c1=O ?
Hck-Nef inh: 32; Runt-SMMHC FRET: 0; RanGTP-Imp inh: 2; Runt-CBFb FRET: 1

Results for Cc1cc(OCC(=O)NCc2ccncc2)c2c3c(c(=O)oc2c1)CCCC3 ?
RanGTP-Imp inh: 2

What do the screens show for `CCCCNC(=O)c1c(N)n(CCCOC)c2nc3ccccc3nc12`?
Hck-Nef inh: 48; Runt-SMMHC FRET: 54*; RanGTP-Imp inh: 106*; Runt-CBFb FRET: 5

Results for Cn1c(O)c(/C=N/NC(=O)c2ccncc2)c(=O)[nH]c1=S ?
Hck-Nef inh: -43; Runt-SMMHC FRET: 71*; RanGTP-Imp inh: 6; Runt-CBFb FRET: 32

What do the screens show for `Cn1c(O)c(/C=C/C=Nc2ccccc2)c(=O)n(C)c1=O`?
Hck-Nef inh: 2; Runt-SMMHC FRET: 69*; RanGTP-Imp inh: 33*; Runt-CBFb FRET: 35

How did Cc1c(CC(=O)N2C[C@H]3C[C@@H](C2)c2cccc(=O)n2C3)c(=O)oc2cc(O)c(Cl)cc12 do in these assays?
RanGTP-Imp inh: 75*

How did Cc1ccc2cc(C=C(C#N)C#N)c(Cl)nc2c1 do in these assays?
Hck-Nef inh: 8; Runt-SMMHC FRET: -18; RanGTP-Imp inh: 51*; Runt-CBFb FRET: -4
